ChEMBL document CHEMBL3600383, “A new polyoxygenated cyclohexene and a new megastigmane glycoside from Uvaria grandiflora” (Bioorg Med Chem Lett, 2015)

Assays:
Assay type in all cases: functional, cell-based
[1] = tested on: Lu1; experiment: Cytotoxic activity against human Lu1 cells assessed as inhibition of cell growth incubated for 48 hrs by SRB method; details: Lu1, 48 h
In short: (§1)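 Sulforhodamine B growth-inhibition assay run as part of a panel of nine human cancer cell lines. Potency is reported as IC50 in µM.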

[2] = tested on: KB; experiment: Cytotoxic activity against human KB cells assessed as inhibition of cell growth incubated for 48 hrs by SRB method; in short: as §1
[3] = tested on: MDA-MB-231; experiment: Cytotoxic activity against human MDA-MB-231 cells assessed as inhibition of cell growth incubated for 48 hrs by SRB method; details: MDA-MB-231, 48 h; in short: as §1
[4] = tested on: LNCaP; experiment: Cytotoxic activity against human LNCAP cells assessed as inhibition of cell growth incubated for 48 hrs by SRB method; in short: as §1
[5] = tested on: HepG2; experiment: Cytotoxic activity against human HepG2 cells assessed as inhibition of cell growth incubated for 48 hrs by SRB method; details: HepG2, 48 h; in short: as §1
[6] = Cytotoxic activity against human MKN7 cells assessed as inhibition of cell growth incubated for 48 hrs by SRB method; details: MKN-7, 48 h; in short: as §1
[7] = tested on: SW480; experiment: Cytotoxic activity against human SW480 cells assessed as inhibition of cell growth incubated for 48 hrs by SRB method; details: SW480, 48 h; in short: as §1
[8] = tested on: HL-60; experiment: Cytotoxic activity against human HL60 cells assessed as inhibition of cell growth incubated for 48 hrs by SRB method; details: HL-60, 48 h; in short: as §1
[9] = tested on: SK-MEL-2; experiment: Cytotoxic activity against human SK-MEL-2 cells assessed as inhibition of cell growth incubated for 48 hrs by SRB method; details: SK-MEL-2, 48 h
In short: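 Sulforhodamine B growth-inhibition assay, run in parallel across a panel of nine human cancer cell lines. Potency is reported as IC50 in µM.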

## O=C(OC[C@@]1(O)C(=O)C=C[C@@H](O)[C@@H]1O)c1ccccc1
[1]
  IC50: 4.68 µM
[2]
  IC50: 13.3 µM
[3]
  IC50: 64.1 µM
[4]
  IC50: 45.4 µM
[5]
  IC50: 13.1 µM
[6]
  IC50: 8.63 µM
[7]
  IC50: 11.3 µM
[8]
  IC50: 6.22 µM
[9]
  IC50: 3.63 µM

## Cc1c2ccncc2c(C)c2c1[nH]c1ccccc12 [ELLIPTECINE]
[1]
  IC50: 2.72 µM
[2]
  IC50: 3.98 µM
[3]
  IC50: 3.21 µM
[4]
  IC50: 3.21 µM
[5]
  IC50: 3.5 µM
[6]
  IC50: 3.82 µM
[7]
  IC50: 3.17 µM
[8]
  IC50: 2.93 µM
[9]
  IC50: 1.14 µM

## C[C@@H]1O[C@@H](O[C@H]2[C@H](O[C@H]3CO[C@@H](O[C@H]4CC[C@]5(C)[C@H]6CC[C@]78OC[C@@]9(CC[C@](C)(C=O)C[C@H]97)[C@H](O)C[C@@]8(C)[C@]6(C)CC[C@H]5C4(C)C)[C@H](O[C@@H]4O[C@H](CO)[C@@H](O)[C@H](O)[C@H]4O)[C@H]3O)O[C@H](CO)[C@@H](O)[C@@H]2O)[C@H](O)[C@H](O)[C@H]1O [ARDISIACRISPIN B]
[1]
  IC50: 1.41 µM
[2]
  IC50: 1.6 µM
[3]
  IC50: 11.8 µM
[4]
  IC50: 9.7 µM
[5]
  IC50: 1.53 µM
[6]
  IC50: 1.27 µM
[7]
  IC50: 1.24 µM
[8]
  IC50: 22.6 µM
